Legend:
[1] = tested on: Hepatitis B virus; test: Antiviral activity against HBV infected in human HepG2(2.2.15) cells assessed as decrease in extracellular viral DNA level after 24 hrs by blot hybridization assay; type: functional, organism-based; conditions: HepG2 2.2.15, 24 h
Outline: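 Confluent 2.2.15 cells in RPMI 1640 with 2% FBS got nine consecutive daily doses, with medium replaced daily with drug-containing medium. Six wells per concentration over two replicate plates. Cells were pelleted from the medium, which was kept at 4°C and not frozen. Extracellular HBV DNA was quantified by blot hybridization 24 h after the last dose.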

[2] = Selectivity index, ratio of CC50 for human HepG2(2.2.15) cells to EC50 for HBV infected in human HepG2(2.2.15) cells
Outline: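 Ratio from two 2.2.15 readouts after nine daily doses in RPMI/2% FBS. Extracellular HBV DNA was measured by quantitative blot hybridization and cytotoxicity by neutral red uptake (three cultures per concentration), both 24 h after the final dose.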

[3] = tested on: HepG2; test: Drug metabolism in human HepG2 cells assessed as unidentified metabolite uptake at 10 uM after 48 hrs; type: ADME, cell-based; conditions: hepg2, 48 h
[4] = tested on: HepG2; test: Drug metabolism in human HepG2 cells assessed as HPMPA uptake at 10 uM after 24 hrs; type: ADME, cell-based; conditions: hepg2, 24 h
Outline: (§1)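 Nearly confluent HepG2 flasks got 14C-labeled drug (final 10 µM, 50 mCi/mmol) for 24 h. Cells were washed with cold PBS, lysed in water by two freeze-thaw cycles and sonication, then extracted with cold TCA (8% final) and centrifuged at 4°C. Supernatant was counted and analyzed by SAX ion-exchange HPLC, with metabolites assigned by retention versus reference standards.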

[5] = tested on: HepG2; test: Drug metabolism in human HepG2 cells assessed as HPMPA uptake at 10 uM after 48 hrs; type: ADME, cell-based; conditions: hepg2, 48 h
[6] = tested on: HepG2; test: Drug metabolism in human HepG2 cells assessed as HPMPAp uptake at 10 uM after 24 hrs; type: ADME, cell-based; conditions: hepg2, 24 h; outline: as §1
[7] = tested on: HepG2; test: Drug metabolism in human HepG2 cells assessed as HPMPAp uptake at 10 uM after 48 hrs; type: ADME, cell-based; conditions: hepg2, 48 h
[8] = Tmax in Swiss-Webster mouse lung at 10 mg/kg, po after 24 hrs; type: ADME, organism-based; design: dose 10 mg/kg, route oral
Outline: (§2)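 Female Swiss-Webster mice (about 25 g) got one 10 mg/kg dose of the 8-14C-labeled ester (50 mCi/mmol) in 0.7% saline, by oral gavage or intraperitoneal injection. Blood was taken at 1, 3, 6, 12 and 24 h. Liver, spleen, kidney, lung, heart and brain were excised, washed and weighed. Drug plus metabolites were measured by liquid scintillation as µM plasma equivalents or nmol/g tissue. Each time point is the mean of three replicates.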

[9] = Tmax in Swiss-Webster mouse spleen at 10 mg/kg, po after 24 hrs; type: ADME, organism-based; design: dose 10 mg/kg, route oral; outline: as §2
[10] = Tmax in Swiss-Webster mouse brain at 10 mg/kg, po after 24 hrs; type: ADME, organism-based; design: dose 10 mg/kg, route oral
Outline: (§3)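 Female Swiss-Webster mice (about 25 g) each got a single 10 mg/kg dose of the 14C-labeled (8-14C) ester (50 mCi/mmol) in 0.7% saline, by oral gavage or ip injection. Blood was taken at 1, 3, 6, 12 and 24 h, and liver, spleen, kidney, lung, heart and brain were excised, washed and weighed. Radioactivity was measured by scintillation counting as µM plasma equivalents or nmol/g tissue, mean of three per time point.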

[11] = tested on: Liver; test: AUC in Swiss-Webster mouse liver assessed per gram of tissue at 10 mg/kg, po after 24 hrs; type: ADME, organism-based; design: time < 24 hr, dose 10 mg/kg, route oral; conditions: in vivo; outline: as §3
[12] = tested on: Kidney; test: AUC in Swiss-Webster mouse kidney assessed per gram of tissue at 10 mg/kg, po after 24 hrs; type: ADME, organism-based; design: time < 24 hr, dose 10 mg/kg, route oral; conditions: in vivo; outline: as §3
[13] = tested on: Spleen; test: AUC in Swiss-Webster mouse spleen assessed per gram of tissue at 10 mg/kg, po after 24 hrs; type: ADME, organism-based; design: time < 24 hr, dose 10 mg/kg, route oral; conditions: in vivo; outline: as §3
[14] = tested on: Brain; test: AUC in Swiss-Webster mouse brain assessed per gram of tissue at 10 mg/kg, po after 24 hrs; type: ADME, organism-based; design: time < 24 hr, dose 10 mg/kg, route oral; conditions: in vivo; outline: as §3
[15] = Tmax in Swiss-Webster mouse plasma at 10 mg/kg, ip after 24 hrs; type: ADME, organism-based; design: dose 10 mg/kg, route intraperitoneal; outline: as §2
[16] = Tmax in Swiss-Webster mouse kidney at 10 mg/kg, ip after 24 hrs; type: ADME, organism-based; design: dose 10 mg/kg, route intraperitoneal; outline: as §3
[17] = Tmax in Swiss-Webster mouse lung at 10 mg/kg, ip after 24 hrs; type: ADME, organism-based; design: dose 10 mg/kg, route intraperitoneal; outline: as §2
[18] = Tmax in Swiss-Webster mouse heart at 10 mg/kg, ip after 24 hrs; type: ADME, organism-based; design: dose 10 mg/kg, route intraperitoneal; outline: as §3
[19] = Tmax in Swiss-Webster mouse brain at 10 mg/kg, ip after 24 hrs; type: ADME, organism-based; design: dose 10 mg/kg, route intraperitoneal; outline: as §3
[20] = tested on: Liver; test: Cmax in Swiss-Webster mouse liver assessed per gram of tissue at 10 mg/kg, ip after 24 hrs; type: ADME, organism-based; design: dose 10 mg/kg, route intraperitoneal; conditions: in vivo; outline: as §3
[21] = tested on: Lung; test: Cmax in Swiss-Webster mouse lung assessed per gram of tissue at 10 mg/kg, ip after 24 hrs; type: ADME, organism-based; design: dose 10 mg/kg, route intraperitoneal; conditions: in vivo; outline: as §3
[22] = tested on: Spleen; test: Cmax in Swiss-Webster mouse spleen assessed per gram of tissue at 10 mg/kg, ip after 24 hrs; type: ADME, organism-based; design: dose 10 mg/kg, route intraperitoneal; conditions: in vivo; outline: as §3
[23] = tested on: Brain; test: Cmax in Swiss-Webster mouse brain assessed per gram of tissue at 10 mg/kg, ip after 24 hrs; type: ADME, organism-based; design: dose 10 mg/kg, route intraperitoneal; conditions: in vivo; outline: as §3
[24] = tested on: Kidney; test: AUC in Swiss-Webster mouse kidney assessed per gram of tissue at 10 mg/kg, ip after 24 hrs; type: ADME, organism-based; design: time < 24 hr, dose 10 mg/kg, route intraperitoneal; conditions: in vivo; outline: as §3
[25] = tested on: Spleen; test: AUC in Swiss-Webster mouse spleen assessed per gram of tissue at 10 mg/kg, ip after 24 hrs; type: ADME, organism-based; design: time < 24 hr, dose 10 mg/kg, route intraperitoneal; conditions: in vivo; outline: as §3
[26] = tested on: Mus musculus; test: Toxicity in transgenic mouse at 30 to 100 mg/kg, po assessed as morbidity after 7 days; type: organism-based; design: dose 30-100 mg/kg, route oral; conditions: in vivo, 168 h
[27] = tested on: Hepatitis B virus; test: Antiviral activity against wild type HBV infected in human HuH7 cells assessed as decrease in viral transient transfection after 5 days; conditions: Huh-7, 5 days
[28] = tested on: Hepatitis B virus; test: Antiviral activity against HBV harboring RNA polymerase M204V mutant gene infected in human HuH7 cells assessed as decrease in viral transient transfection after 5 days; conditions: Huh-7, 5 days
[29] = tested on: Hepatitis B virus; test: Antiviral activity against HBV harboring RNA polymerase M204I mutant gene infected in human HuH7 cells assessed as decrease in viral transient transfection after 5 days; conditions: Huh-7, 5 days

For `CCCCCCCCCCCCCCCCOCCCOP(=O)(O)CO[C@H](CO)Cn1cnc2c(N)ncnc21`, the EC50 [1] was 188 nM, the EC90 [1] was 616 nM and the “Selectivity Index” value [2] was over 483. The Drug uptake [3] was 402 pmol, the Drug uptake [4] was 1007 pmol and the Drug uptake [5] was 393 pmol. The Drug uptake [6] was 255 pmol, the Drug uptake [7] was 344 pmol and the Tmax [8] was 3 h. For the same compound, the Tmax [9] was 3 h, the Tmax [10] was 3 h and the AUC [11] was 222.2 nmol·h/g. For the same compound, the AUC [12] was 68.8 nmol·h/g, the AUC [13] was 3.9 nmol·h/g and the AUC [14] was 0.68 nmol·h/g. It also gave a Tmax [15] of 3 h, a Tmax [16] of 1 h and a Tmax [17] of 1 h. The Tmax [18] was 1 h, the Tmax [19] was 1 h and the Cmax [20] was 131.5 nmol/g. It also gave a Cmax [21] of 2.84 nmol/g, a Cmax [22] of 1.58 nmol/g and a Cmax [23] of 0.16 nmol/g. For the same compound, the AUC [24] was 195.7 nmol·h/g, the AUC [25] was 16.3 nmol·h/g and the Activity [26] was “Toxic”. For the same compound, the EC50 [27] was 800 nM, the EC90 [27] was 3000 nM and the EC50 [28] was 900 nM. It also gave an EC90 [28] of 3200 nM, an EC50 [29] of 1200 nM and an EC90 [29] of 4000 nM.
